Data on two molecules can be found in paper PMC8945107 (ACS Omega, 2022).

Assay [1] has as its system A549 cells. Nature of the assay: Vacuolization, fluorescence inverted microscope. Type of assay: cell-based, human. As to conditions: 10 mM NAC with 2 μM 5e; vacuolization 12 h, MTT 24 h. The procedure, abridged:
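A549 cells were given 2 μM test compound for 12, 24 or 36 h, or 1–4 μM for 24 h, and photographed on an inverted fluorescence microscope. For antioxidant co-treatment, 10 mM NAC was combined with 2 μM compound. Vacuolization was imaged at 12 h, and viability was measured by MTT at 24 h (absorbance 570 nm after DMSO solubilisation).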

Assay [2] relates to A549 cells. Nature of the assay: Detection of intracellular ROS. Format: cell-based, human. As to conditions: 10 mM NAC with 2 μM 5e, 12 h. The procedure, abridged:
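A549 cells in 6-well plates were pretreated with NAC for 2 h, then treated with test compound. Afterward they were stained with 10 μM DCFH-DA in FBS-free medium for 0.5 h in the incubator and washed twice with PBS. Cells were collected, resuspended in PBS and analysed by flow cytometry.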

A further assay relates to NCI-H460. Nature of the assay: MTT antiproliferative assay, NCI-H460. Format: cell-based. Particulars: Homo sapiens, NCI-H460, 48 h, read-out: IC50 NCI-H460. The procedure, abridged: (§1)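 Cells in 96-well plates were preincubated 24 h, then exposed to test compound 48 h. MTT solution (5 mg/mL stock) was added for 4 h, medium removed, formazan dissolved in DMSO, plate shaken 1 min and absorbance read at 570 nm. Three independent experiments.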

In assay [3] the test system is human bronchial epithelioid cells (HBE). Nature of the assay: MTT antiproliferative / cell viability assay, HBE. Particulars: 48 h, read-out: IC50 HBE. Type of assay: cell-based. The procedure, abridged: as §1
Another assay relates to PC-3. Nature of the assay: MTT antiproliferative assay, PC-3. Format: cell-based. As to conditions: Homo sapiens, PC-3, 48 h, read-out: IC50 PC-3. The procedure, abridged:
as §1
In general terms: Formazan colour is commonly taken as a measure of viable cells.

For the molecule `CC(=O)N[C@@H](CS)C(=O)O` [NAC, N-acetylcysteine], the “effect of NAC on vacuolization and cell death induced by 5e” value with A549 cells [1] was “could not remarkably suppress vacuolization and cell death”. Besides, the “effect of NAC on ROS level induced by 5e” value in the assay on A549 cells [2] is given as “could inhibit the level of ROS”.
Turning to `COc1cccc2c1C(=O)c1c(O)c3c(c(O)c1C2=O)C[C@@](O)(C(=O)CO)C[C@@H]3O[C@H]1C[C@H](N)[C@H](O)[C@H](C)O1` [DOX, Doxorubicin], the IC50 amounted to 3.14 ± 0.57 µM in the assay with NCI-H460, 2.54 ± 0.16 µM in assay [3] and 1.13 ± 0.2 µM with PC-3.

Usually IC50 stands for the midpoint of a concentration-inhibition curve.
